Assay results from ChEMBL document CHEMBL1142820, “Identification of potent and selective MMP-13 inhibitors” (Bioorg Med Chem Lett, 2005).

Experiments:
[1] = Inhibitory concentration against MMP-3
How it was run: (§1)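 Continuous fluorescence assay of commercially sourced enzyme cleaving a synthetic peptide whose fluorophore (7-methoxycoumarin or 2-aminobenzoyl) is quenched by 2,4-dinitrophenyl. Signal is read at the fluorophore's excitation/emission wavelengths. MMP-2 was preactivated with APMA. MMP-3 used substrate Mca-PKPLAL-Dpa-AR-NH2.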

[2] = species: Bos taurus; assay: Selectivity ratio for IC50 of MMP-2 to that of MMP-13
How it was run: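 Both IC50s come from continuous fluorescence assays using quenched peptide substrates (7-methoxycoumarin or 2-aminobenzoyl fluorophore, 2,4-dinitrophenyl quencher), read by plate fluorimeter. MMP-13 was prepared in-house. MMP-2 was commercial and activated with […]. […] The ratio is MMP-2 IC50 over MMP-13 IC50.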

[3] = Inhibitory concentration against MMP-9; how it was run: as §1
[4] = Inhibitory concentration against MMP-7; how it was run: as §1
[5] = target: 72 kDa type IV collagenase (Homo sapiens, UniProt P08253); assay: Inhibitory concentration against MMP-2; how it was run: as §1
[6] = target: Matrix metalloproteinase-14 (Homo sapiens, UniProt P50281); assay: Inhibitory concentration against MMP-14
[7] = target: Collagenase 3 (Bos taurus, UniProt O77656); assay: Inhibitory concentration against MMP-13 of bovine articular cartilage explants
[8] = Oral bioavailability in rat; assay type: ADME, organism-based; conditions: in vivo
How it was run: (§2)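 Rats were dosed intravenously at 2 mg/kg and orally at 5 mg/kg. Clearance and iv half-life come from the intravenous arm, oral half-life from the oral arm, and bioavailability from comparison of the two routes.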

[9] = Total clearance from rat upon iv administration at 2 mg/kg; assay type: ADME, organism-based; design: dose 2 mg/kg, route intravenous; conditions: in vivo; how it was run: as §2
[10] = Half-life in rat upon oral administration at 5 mg/kg; assay type: ADME, organism-based; design: dose 5 mg/kg, route oral; conditions: in vivo; how it was run: as §2
[11] = target: T1, Interstitial collagenase (Homo sapiens, UniProt P03956); assay: Inhibitory concentration against MMP-1
T1 sequence (P03956 whole entry): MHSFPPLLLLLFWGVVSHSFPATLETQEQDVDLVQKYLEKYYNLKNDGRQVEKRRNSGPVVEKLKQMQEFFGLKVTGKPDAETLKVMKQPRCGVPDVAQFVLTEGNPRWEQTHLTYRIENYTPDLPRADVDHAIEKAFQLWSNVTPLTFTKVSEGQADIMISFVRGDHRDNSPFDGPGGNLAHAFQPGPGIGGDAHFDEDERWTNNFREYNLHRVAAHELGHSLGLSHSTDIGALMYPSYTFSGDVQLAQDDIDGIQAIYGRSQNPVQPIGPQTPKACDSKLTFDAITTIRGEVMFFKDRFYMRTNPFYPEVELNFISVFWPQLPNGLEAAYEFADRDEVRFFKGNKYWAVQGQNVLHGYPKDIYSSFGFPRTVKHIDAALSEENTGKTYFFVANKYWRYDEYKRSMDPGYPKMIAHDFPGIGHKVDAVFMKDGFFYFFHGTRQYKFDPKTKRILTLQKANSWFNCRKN
How it was run: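 Continuous fluorescence assay with in-house prepared enzyme. The synthetic peptide substrate carries a 7-methoxycoumarin or 2-aminobenzoyl fluorophore quenched by energy transfer to 2,4-dinitrophenyl. Read in plate fluorimeter at fluorophore excitation/emission wavelengths.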

[12] = Half-life in rat upon iv administration; assay type: ADME, organism-based; conditions: in vivo; how it was run: as §2

Chain of 72 kDa type IV collagenase (P08253 whole entry): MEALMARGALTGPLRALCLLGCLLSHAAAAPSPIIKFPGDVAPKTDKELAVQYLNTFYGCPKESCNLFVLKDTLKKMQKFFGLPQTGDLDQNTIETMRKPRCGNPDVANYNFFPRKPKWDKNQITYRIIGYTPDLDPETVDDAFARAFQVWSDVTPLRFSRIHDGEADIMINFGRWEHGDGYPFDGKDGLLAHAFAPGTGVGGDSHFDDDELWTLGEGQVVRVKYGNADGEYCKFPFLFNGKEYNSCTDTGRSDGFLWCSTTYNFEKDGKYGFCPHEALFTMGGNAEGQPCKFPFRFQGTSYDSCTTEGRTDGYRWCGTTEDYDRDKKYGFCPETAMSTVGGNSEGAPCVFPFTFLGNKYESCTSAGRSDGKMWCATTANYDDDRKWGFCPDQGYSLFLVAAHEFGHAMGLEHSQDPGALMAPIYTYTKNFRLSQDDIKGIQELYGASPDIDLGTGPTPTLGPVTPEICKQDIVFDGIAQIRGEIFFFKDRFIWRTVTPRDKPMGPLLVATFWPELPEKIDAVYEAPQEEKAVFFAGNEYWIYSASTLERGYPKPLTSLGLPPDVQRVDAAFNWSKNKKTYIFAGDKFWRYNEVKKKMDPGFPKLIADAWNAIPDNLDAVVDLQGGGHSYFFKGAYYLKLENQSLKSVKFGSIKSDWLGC

Row | Compound | Selectivity [2] | IC50 [5] | IC50 [7] | further results
1 | O=C(O)CNS(=O)(=O)c1ccc(-c2ccc(NC(=O)c3cc4ccccc4o3)cc2)cc1 |  |  | 22 nM | 
2 | CC(C)[C@H](NS(=O)(=O)c1ccc(-c2ccc(NC(=O)c3cc4ccccc4o3)cc2)cc1)C(=O)O |  | 5 nM |  | bioavailability [8]: 24%; clearance [9]: 0.12 L/h/kg; half-life [10]: 3 h; IC50 [11]: > 16000 nM; half-life [12]: 3.7 h
3 | Cc1cc(C)c(N(Cc2ccccc2)S(=O)(=O)c2ccc(OCCNC(=O)c3cc4ccccc4o3)cc2)c(C(=O)NO)c1 |  |  | 10000 nM | 
4 | CC(C)[C@H](NS(=O)(=O)c1ccc(-c2ccc(NC(=O)c3csnn3)cc2)cc1)C(=O)O |  | 2.14 nM |  | 
5 | O=C(NCCCCN1CCOCC1)c1cc2ccccc2o1 |  |  | 3200 nM | 
6 | COc1cccc2cc(C(=O)Nc3ccc(-c4ccc(S(=O)(=O)N[C@H](C(=O)O)C(C)C)cc4)cc3)oc12 | 0.6 | 12.1 nM | 20.2 nM | IC50 [6]: 10900 nM
7 | CC(C)[C@H](NS(=O)(=O)c1ccc(-c2ccc(NCc3cc4ccccc4o3)cc2)cc1)C(=O)O |  | 23.3 nM | 4.9 nM | IC50 [6]: 6600 nM
8 | CC(C)[C@H](NS(=O)(=O)c1ccc(-c2ccc(NC(=O)c3cc4c(OCc5ccccc5)cccc4o3)cc2)cc1)C(=O)O | 18 |  |  | 

More lines, main results first:

Row | Selectivity [2] | IC50 [5] | IC50 [7] | Compound | further results
9 | 107 | 1590 nM | 14.9 nM | CC(Oc1cccc2oc(C(=O)Nc3ccc(-c4ccc(S(=O)(=O)N[C@H](C(=O)O)C(C)C)cc4)cc3)cc12)C(=O)O (stereo not given in full) | IC50 [1]: 843 nM; IC50 [3]: 5600 nM; IC50 [4]: 2500 nM; IC50 [6]: 20000 nM
10 |  |  | 2.19 nM | CC(C)C[C@H](NS(=O)(=O)c1ccc(-c2ccc(NC(=O)c3cc4ccccc4o3)cc2)cc1)C(=O)O | 
11 | 5.3 | 3.2 nM | 0.6 nM | CC(C)[C@H](NS(=O)(=O)c1ccc(-c2ccc(NC(=O)c3cc4cc(Cl)ccc4o3)cc2)cc1)C(=O)O | 
12 |  |  | 2.53 nM | NC(=O)C[C@H](NS(=O)(=O)c1ccc(-c2ccc(NC(=O)c3cc4ccccc4o3)cc2)cc1)C(=O)O | 
13 | 9.1 | 3.9 nM | 0.43 nM | CC(C)[C@H](NS(=O)(=O)c1ccc(-c2ccc(NC(=O)c3cc4cc(NS(C)(=O)=O)ccc4o3)cc2)cc1)C(=O)O | 
14 |  |  | 1.5 nM | CC(C)[C@H](NS(=O)(=O)c1ccc(-c2ccc(NC(=O)c3cc4cc(N)ccc4o3)cc2)cc1)C(=O)O | 
15 | 2.8 | 2 nM | 0.7 nM | CC(C)[C@H](NS(=O)(=O)c1ccc(-c2ccc(NC(=O)c3cc4cc([N+](=O)[O-])ccc4o3)cc2)cc1)C(=O)O | 
16 |  | 27.8 nM | 4.5 nM | O=C(Nc1ccc(-c2ccc(S(=O)(=O)N[C@@H](CO)C(=O)O)cc2)cc1)c1cc2ccccc2o1 | 
17 | 5.6 |  | 3.4 nM | CC(C)[C@H](NS(=O)(=O)c1ccc(-c2ccc(NC(=O)c3cc4cc(NS(=O)(=O)c5ccccc5)ccc4o3)cc2)cc1)C(=O)O | 
18 | 4.1 | 4 nM | 0.98 nM | CC(=O)Nc1ccc2oc(C(=O)Nc3ccc(-c4ccc(S(=O)(=O)N[C@H](C(=O)O)C(C)C)cc4)cc3)cc2c1 | 
19 | 2.8 | 1.9 nM | 0.66 nM | COc1ccc2oc(C(=O)Nc3ccc(-c4ccc(S(=O)(=O)N[C@H](C(=O)O)C(C)C)cc4)cc3)cc2c1 | IC50 [6]: 1.5 nM
20 | 6.9 |  | 2.33 nM | COc1cccc2oc(C(=O)Nc3ccc(-c4ccc(S(=O)(=O)N[C@H](C(=O)O)C(C)C)cc4)cc3)cc12 | 
